Measured values as given in paper PMC5030192 (International journal of pharmaceutics, 2016).
Converted amounts (≈) assume the structure as drawn. Square brackets hold non-standard residues; d marks the D form. Peptide text beside a SMILES is read from it. Sar = CNCC(=O)O

Columns and labels:
[1] = system: PepT1; test: [3H]-GlySar uptake, interaction with peptide transporter; assay type: cell-based
Summary of the method: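 Monolayers grown to 80–90% confluency (6–7 days after seeding 3 × 10⁶ cells) were washed thrice in DPBS pH 7.4 at 37°C. They were then incubated 30 min at 37°C with [3H]-GlySar in DPBS plus test compound (25µM) or cold GlySar (10mM). Ice-cold stop wash, lysis in 0.1% Triton-X/0.3% NaOH overnight, scintillation counting; uptake normalised to protein. n=4, mean ± S.D., Student t-test.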

[2] = Solubility studies in distilled deionized water; assay type: physicochemical; conditions: thermodynamic from solid
[3] = biological target: P-gp (Homo sapiens, UniProt P08183); test: [3H]-LPV cellular uptake in MDCK-MDR1 cells; assay type: cell-based
[4] = biological target: MRP2 (Homo sapiens, UniProt Q92887); test: [3H]-LPV cellular uptake in MDCK-MRP2 cells; assay type: cell-based
[5] = system: PHT1; test: [3H]-His uptake, interaction with peptide/histidine transporter; assay type: cell-based; conditions: 25µM; MDCK-MDR1, MDCK-MRP2, Caco-2
[6] = ref Patel, 2014, cited from earlier work
[7] = system: MDCKII-WT cells; test: MTS based cytotoxicity assay

Chain of P-gp (P08183 whole entry): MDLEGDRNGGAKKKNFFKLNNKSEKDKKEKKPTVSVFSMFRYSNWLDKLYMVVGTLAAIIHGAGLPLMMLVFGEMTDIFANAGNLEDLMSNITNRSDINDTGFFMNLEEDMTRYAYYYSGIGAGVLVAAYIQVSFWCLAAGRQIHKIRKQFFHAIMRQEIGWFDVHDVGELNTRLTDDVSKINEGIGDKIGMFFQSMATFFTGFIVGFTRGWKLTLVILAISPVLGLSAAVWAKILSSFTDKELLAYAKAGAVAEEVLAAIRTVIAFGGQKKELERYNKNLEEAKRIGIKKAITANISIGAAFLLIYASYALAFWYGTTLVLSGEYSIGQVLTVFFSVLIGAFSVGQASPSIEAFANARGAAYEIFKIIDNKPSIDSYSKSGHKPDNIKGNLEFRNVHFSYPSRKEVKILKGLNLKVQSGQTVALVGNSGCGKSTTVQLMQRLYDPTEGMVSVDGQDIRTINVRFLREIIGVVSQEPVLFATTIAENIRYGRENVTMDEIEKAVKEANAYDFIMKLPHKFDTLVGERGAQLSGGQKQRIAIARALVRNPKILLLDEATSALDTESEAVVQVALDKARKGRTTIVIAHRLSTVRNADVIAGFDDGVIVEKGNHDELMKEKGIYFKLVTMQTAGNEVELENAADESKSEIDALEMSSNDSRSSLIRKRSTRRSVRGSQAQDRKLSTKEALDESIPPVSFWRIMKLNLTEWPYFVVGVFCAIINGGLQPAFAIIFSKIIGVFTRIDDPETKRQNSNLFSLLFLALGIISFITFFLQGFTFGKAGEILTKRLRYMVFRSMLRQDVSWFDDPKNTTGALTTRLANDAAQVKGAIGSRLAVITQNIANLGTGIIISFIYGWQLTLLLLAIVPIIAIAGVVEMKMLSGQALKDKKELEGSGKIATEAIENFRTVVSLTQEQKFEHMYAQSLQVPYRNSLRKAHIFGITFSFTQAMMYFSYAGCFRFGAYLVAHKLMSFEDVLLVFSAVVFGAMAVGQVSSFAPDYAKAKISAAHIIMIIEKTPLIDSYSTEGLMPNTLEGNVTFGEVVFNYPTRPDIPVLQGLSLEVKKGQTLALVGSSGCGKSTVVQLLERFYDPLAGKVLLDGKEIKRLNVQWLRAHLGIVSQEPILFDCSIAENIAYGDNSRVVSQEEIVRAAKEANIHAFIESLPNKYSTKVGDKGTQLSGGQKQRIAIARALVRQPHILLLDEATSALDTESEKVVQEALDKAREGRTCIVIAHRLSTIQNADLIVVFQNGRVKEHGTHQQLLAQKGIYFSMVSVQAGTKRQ
Chain of MRP2 (Q92887 whole entry): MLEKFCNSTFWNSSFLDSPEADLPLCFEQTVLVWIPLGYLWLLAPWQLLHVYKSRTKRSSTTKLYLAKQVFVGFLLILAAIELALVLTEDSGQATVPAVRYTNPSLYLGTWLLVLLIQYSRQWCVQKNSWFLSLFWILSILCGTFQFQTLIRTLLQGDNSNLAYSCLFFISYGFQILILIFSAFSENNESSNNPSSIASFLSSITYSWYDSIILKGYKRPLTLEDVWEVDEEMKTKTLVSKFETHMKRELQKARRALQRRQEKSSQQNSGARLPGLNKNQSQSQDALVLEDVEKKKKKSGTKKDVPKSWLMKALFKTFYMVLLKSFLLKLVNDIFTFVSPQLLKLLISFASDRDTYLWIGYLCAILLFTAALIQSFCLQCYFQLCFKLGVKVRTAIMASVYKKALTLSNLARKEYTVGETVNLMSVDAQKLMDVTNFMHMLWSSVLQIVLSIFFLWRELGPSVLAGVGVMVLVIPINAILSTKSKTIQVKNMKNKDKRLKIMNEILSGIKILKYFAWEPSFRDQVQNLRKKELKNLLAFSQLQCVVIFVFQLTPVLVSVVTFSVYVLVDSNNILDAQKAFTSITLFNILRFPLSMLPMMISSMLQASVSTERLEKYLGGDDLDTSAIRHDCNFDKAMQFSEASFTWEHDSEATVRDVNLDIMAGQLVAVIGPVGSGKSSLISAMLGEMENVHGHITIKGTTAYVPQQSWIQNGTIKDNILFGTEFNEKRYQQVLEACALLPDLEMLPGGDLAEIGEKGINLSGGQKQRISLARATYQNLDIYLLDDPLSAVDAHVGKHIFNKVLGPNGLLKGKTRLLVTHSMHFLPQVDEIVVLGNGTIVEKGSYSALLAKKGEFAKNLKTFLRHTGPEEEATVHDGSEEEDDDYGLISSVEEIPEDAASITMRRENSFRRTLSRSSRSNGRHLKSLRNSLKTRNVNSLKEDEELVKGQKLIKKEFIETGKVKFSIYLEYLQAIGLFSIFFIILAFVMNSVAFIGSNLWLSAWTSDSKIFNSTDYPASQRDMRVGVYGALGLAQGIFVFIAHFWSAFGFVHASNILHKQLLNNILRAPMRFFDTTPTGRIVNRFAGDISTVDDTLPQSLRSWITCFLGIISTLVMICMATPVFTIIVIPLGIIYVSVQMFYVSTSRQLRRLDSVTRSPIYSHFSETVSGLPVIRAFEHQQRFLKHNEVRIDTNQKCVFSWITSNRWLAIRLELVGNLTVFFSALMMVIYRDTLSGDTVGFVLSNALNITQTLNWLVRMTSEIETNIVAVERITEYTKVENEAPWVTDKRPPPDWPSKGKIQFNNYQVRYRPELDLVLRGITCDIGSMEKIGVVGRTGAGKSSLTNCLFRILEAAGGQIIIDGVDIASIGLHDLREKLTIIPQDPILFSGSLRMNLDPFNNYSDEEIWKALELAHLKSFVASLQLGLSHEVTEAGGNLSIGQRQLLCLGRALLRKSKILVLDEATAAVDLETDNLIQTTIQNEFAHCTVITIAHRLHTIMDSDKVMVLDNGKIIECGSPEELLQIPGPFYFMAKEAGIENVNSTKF

## CN(CC(=O)O)C(=O)CN [GlySar, Glycylsarcosine] (H-Gly-[Sar]-OH)
[1]; all cell lines (MDCK-MDR1, MDCK-MRP2, Caco-2), prodrug 25µM, cold GlySar 10mM
  reduction in [3H]-GlySar uptake: 75%

## Cc1cccc(C)c1OCC(=O)N[C@@H](Cc1ccccc1)[C@@H](O)C[C@H](Cc1ccccc1)NC(=O)[C@H](C(C)C)N1CCCNC1=O [LPV, Lopinavir]
[2]
  solubility at 24 h: 49 ± 3 µg/mL (≈ 77.9 µM)
[3]
  [3H]-LPV uptake with increasing concentrations of unlabelled compound: dramatically elevated
[4]
  [3H]-LPV uptake with increasing concentrations of unlabelled compound: dramatically elevated
[1]; 25µM, MDCK-MDR1, MDCK-MRP2, Caco-2
  variation in [3H]-GlySar uptake in presence of compound: no such variation
[5]
  variation in [3H]-L-His uptake in presence of compound: no such variation
[6]; LPV itself dosed orally, rats
  mean residential time (MRT): 3.13 h
[6]; regenerated after oral Val-Ile-LPV, rats
  mean residential time (MRT) of regenerated LPV: 10.1 h
[6]; single oral dose, Sprague Dawley rats
  Area under the curve (AUC) of administered compound: 177 ± 5 µmol·min/L
[7]; 100 µM, 4h incubation, MDCK-WT cells
  reduction in number of viable cells: Approximately 13%
[7]; 200 µM, 4h incubation, MDCK-WT cells
  reduction in number of viable cells / cell viability: ~36%
[7]; 5–50 µM, 4h incubation, MDCK-WT cells
  Cytotoxicity: no cytotoxic effects

## CC(C)(C)CC(C)(C)c1ccc(OCCO)cc1 [Triton-X]
[7]; 0.1% Triton-X, positive control
  decrease in absorbance compared to negative control: about 70%
